According to ChEMBL document CHEMBL4350963, “Discovery and Lead-Optimization of 4,5-Dihydropyrazoles as Mono-Kinase Selective, Orally Bioavailable and Efficacious Inhibitors of Receptor Interacting Protein 1 (RIP1) Kinase” (J Med Chem, 2019):
Values after ≈ are worked out from the molar mass of the structure shown.

Experiments:
[1] = Chromatographic hydrophobicity index, log D of the compound at pH 7.4 by reverse-phase HPLC analysis; assay type: physicochemical; settings: buffer
In short: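 Log D at pH 7.4 was calculated from the retention time on a fast-gradient reverse-phase HPLC run.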

[2] = Lipophilicity, log P of the compound; assay type: physicochemical; settings: octanol/water
[3] = Drug metabolism in rat blood assessed as hydroxylation; assay type: ADME, tissue-based
[4] = Drug metabolism in rat bile assessed as hydroxylation; assay type: ADME, tissue-based
[5] = Drug metabolism in rat urine assessed as hydroxylation; assay type: ADME
[6] = Drug exposure in rat at 2 mg/kg, po; assay type: ADME, organism-based; settings: in vivo, BLD = below limit of detection
In short: (§1)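 Rat pharmacokinetics: the iv arm was dosed at 1 mg/kg in 5% DMSO/20% Cavitron aqueous solution. The oral arm was dosed at 2 mg/kg in 5% DMSO/6% Cavitron aqueous solution. Bioavailability was calculated non-crossover, from average exposures in separate oral and iv studies.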

[7] = Volume of distribution at steady state in rat at 1 mg/kg, iv; assay type: ADME, organism-based; settings: in vivo, read-out: Vdss
[8] = AUC (0 to infinity) in rat at 1 mg/kg, iv; assay type: ADME, organism-based; set-up: dose 1 mg/kg, time infinity, route intravenous; settings: in vivo; in short: as §1
[9] = Solubility of the compound in fasted state simulated intestinal fluid measured after 4 hrs; assay type: physicochemical
[10] = Cmax in rat at 2 mg/kg, po; assay type: ADME, organism-based; set-up: dose 2 mg/kg, route oral; settings: in vivo; in short: as §1
[11] = Tmax in rat at 2 mg/kg, po; assay type: ADME, organism-based; settings: in vivo
[12] = Oral bioavailability in rat at 2 mg/kg; assay type: ADME, organism-based; settings: in vivo
[13] = Volume of distribution at steady state in mouse at 2 mg/kg, iv; assay type: ADME, organism-based; settings: in vivo, read-out: Vdss
[14] = AUC (0 to infinity) in mouse at 2 mg/kg, iv; assay type: ADME, organism-based; set-up: dose 2 mg/kg, time infinity, route intravenous; settings: in vivo
[15] = Cmax in mouse at 30 mg/kg, po; assay type: ADME, organism-based; set-up: dose 30 mg/kg, route oral; settings: in vivo
In short: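 Mouse pharmacokinetics: the iv arm received 2 mg/kg in 5% DMSO/20% Cavitron aqueous solution. The oral arm received 30 mg/kg as a suspension in 1% aqueous methylcellulose.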

[16] = Tmax in mouse at 30 mg/kg, po; assay type: ADME, organism-based; settings: in vivo
[17] = Volume of distribution at steady state in minipig at 1 mg/kg, iv; assay type: ADME, organism-based, Sus scrofa; settings: pig, in vivo, read-out: Vdss
[18] = AUC (0 to infinity) in minipig at 1 mg/kg, iv; assay type: ADME, organism-based, Sus scrofa; set-up: dose 1 mg/kg, route intravenous, time infinity; settings: pig, in vivo
[19] = Cmax in minipig at 2 mg/kg, po; assay type: ADME, organism-based, Sus scrofa; set-up: dose 2 mg/kg, route oral; settings: pig, in vivo
[20] = Tmax in minipig at 2 mg/kg, po; assay type: ADME, organism-based, Sus scrofa; settings: pig, in vivo
[21] = Oral bioavailability in minipig at 2 mg/kg; assay type: ADME, organism-based, Sus scrofa; settings: pig, in vivo
[22] = Volume of distribution at steady state in monkey at 1 mg/kg, iv; assay type: ADME, organism-based, Macaca mulatta; settings: rhesus monkey, in vivo, read-out: Vdss
[23] = AUC (0 to infinity) in monkey at 1 mg/kg, iv; assay type: ADME, organism-based, Macaca mulatta; set-up: dose 1 mg/kg, time infinity, route intravenous; settings: rhesus monkey, in vivo
[24] = Cmax in monkey at 2 mg/kg, po; assay type: ADME, organism-based, Macaca mulatta; set-up: dose 2 mg/kg, route oral; settings: rhesus monkey, in vivo
[25] = Tmax in monkey at 2 mg/kg, po; assay type: ADME, organism-based, Macaca mulatta; settings: rhesus monkey, in vivo
[26] = Oral bioavailability in monkey at 2 mg/kg; assay type: ADME, organism-based, Macaca mulatta; settings: rhesus monkey, in vivo

Structure (SMILES)	chromatographic logD [1]	other results
CC(C)C(=O)N1N=CCC1c1ccccc1 (stereo not given)	4.4	
O=C(c1ccccn1)N1N=CCC1c1ccccc1 (stereo not given)	2.4	
CC(C)(C)C(=O)N1N=CC[C@H]1c1ccccc1	5.8	logP [2]: 5.9; Drug metabolism [3]: Metabolite_Detected; Drug metabolism [4]: Metabolite_Detected; Drug metabolism [5]: Metabolite_Detected; Drug uptake [6]: Bld
O=C(c1cn[nH]c1)N1CCC(C(=O)N2N=CCC2c2ccccc2)CC1 (stereo not given)	2.1	Vd [7]: 1.6 L/kg; AUC(0-inf) [8]: 360 ng·h/mL
CCC(=O)N1CCC(C(=O)N2N=CCC2c2ccccc2)CC1 (stereo not given)	3.2	
CN1CCC(C(=O)N2N=CCC2c2ccccc2)CC1 (stereo not given)	1.1	
CC(C)(C)C(=O)N1N=CCC1c1ccc(C(C)(C)C)cc1 (stereo not given)	8	
CC(C)(C)C(=O)N1N=CCC1c1cccc(F)c1 (stereo not given)	5.9	
CC(C)(C)C(=O)N1CCC1c1ccccc1 (stereo not given)	5	
N#Cc1nccc(N2CCC(C(=O)N3N=CC[C@H]3c3cc(F)cc(F)c3)CC2)n1	5.1	
CC(C)(C)C(=O)N1N=CCC1c1ccccn1 (stereo not given)	3.5	
CC1=NN(C(=O)C(C)(C)C)[C@H](c2ccccc2)C1	6.4	
Cc1nnc(N2CCC(C(=O)N3N=CC[C@H]3c3cc(F)cc(F)c3)CC2)o1	3.6	solubility at 4 h [9]: 250 µg/mL (≈ 666 µM); Cmax [10]: 1100 ng/mL; Tmax [11]: 25 min; Vd [7]: 1.3 L/kg; AUC(0-inf) [8]: 1300 ng·h/mL; bioavailability [12]: 130%; Vd [13]: 1.8 L/kg; AUC(0-inf) [14]: 1100 ng·h/mL; Cmax [15]: 5410 ng/mL; Tmax [16]: 30 min; Vd [17]: 1.3 L/kg; AUC(0-inf) [18]: 1300 ng·h/mL; Cmax [19]: 576 ng/mL; Tmax [20]: 80 min; bioavailability [21]: 65%; Vd [22]: 1.1 L/kg; AUC(0-inf) [23]: 3100 ng·h/mL; Cmax [24]: 480 ng/mL; Tmax [25]: 120 min; bioavailability [26]: 40%
O=C(c1cccnc1)N1CCC(C(=O)N2N=CCC2c2ccccc2)CC1 (stereo not given)	2.6	
O=C(c1cnco1)N1CCC(C(=O)N2N=CC[C@H]2c2ccccc2)CC1	2.7	Vd [7]: 2.1 L/kg; AUC(0-inf) [8]: 400 ng·h/mL
O=C(c1cscn1)N1CCC(C(=O)N2N=CC[C@H]2c2ccccc2)CC1	3	
O=C(c1cccnc1)N1N=CCC1c1ccccc1 (stereo not given)	2.7	

Structure (SMILES)	chromatographic logD [1]	other results
CN1CCN(C(=O)C(C)(C)C)C(c2ccccc2)C1 (stereo not given)	4.9	
CC(C)(C)C(=O)N1N=CCC1c1cccc(Cl)c1 (stereo not given)	6.6	
O=C(C1CCN(c2cccnn2)CC1)N1N=CC[C@H]1c1ccccc1	3.4	
N#Cc1ccc(N2CCC(C(=O)N3N=CC[C@H]3c3cc(F)cc(F)c3)CC2)nn1	4.8	
O=C(c1ccccc1)N1N=CCC1c1ccccc1 (stereo not given)	4.6	
O=C(C1CCN(c2ccccc2)CC1)N1N=CCC1c1ccccc1 (stereo not given)	6.3	
O=C(c1ccccn1)N1CCC(C(=O)N2N=CCC2c2ccccc2)CC1 (stereo not given)	3.1	
CC(C)(C)C(=O)N1N=CCC1c1ccc(Cl)cc1 (stereo not given)	6.6	
CC(C)(C)C(=O)N1CCCCC1c1ccccc1 (stereo not given)	6.7	
O=C(c1cc[nH]n1)N1CCC(C(=O)N2N=CCC2c2ccccc2)CC1 (stereo not given)	2.4	
O=C(c1cocn1)N1CCC(C(=O)N2N=CCC2c2ccccc2)CC1 (stereo not given)	2.9	Vd [7]: 0.98 L/kg; AUC(0-inf) [8]: 290 ng·h/mL
O=C(c1ccccc1)N1CCC(C(=O)N2N=CCC2c2ccccc2)CC1 (stereo not given)	4.4	
CC(C)(C)C(=O)N1N=CCC1C1CCCCC1 (stereo not given)	7.3	
CC(C)(C)C(=O)N1N=CCC1c1cc(F)cc(F)c1 (stereo not given)	6.3	
O=C(C1CCN(c2ccccc2)CC1)N1N=CC[C@H]1c1ccccc1	6.3	
CC(C)(C)C(=O)N1N=CCC1c1ccccc1 (racemic)	5.8	
CC(=O)N1CCC(C(=O)N2N=CCC2c2ccccc2)CC1 (racemic)	2.5	
